Test results taken from publication PMC8336483 (Chemical Science, 2021).

Tested on: MDA-MB-231 cells
Type: cell-based, human
Settings: 1 h incubation
Outline: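 MDA-MB-231 cells incubated 1 h with fluorescent conjugates or linker-functionalised fluorescein, then analysed by fluorescence correlation spectroscopy in the cytoplasm. Probe hydrodynamic radii and cytoplasmic viscosity were first determined by FCS. Cytoplasmic diffusion coefficients came from autocorrelation curves and were compared with values predicted for free diffusion using a cytoplasm viscosity model.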

Substance: FAM-PEG
- FCS autocorrelation of fluorescence signal in cells: no autocorrelation of fluorescence signal was detected
